ChEMBL document CHEMBL5325438 (Eur J Med Chem, 2023)
Active and inactive are the calls of the source. Square brackets hold non-standard residues; d marks the D form. Peptide text beside a SMILES is read from it. * marks the point of attachment. Cav = NC(N)=NOCC[C@H](N)C(=O)O; Tle = CC(C)(C)[C@H](N)C(=O)O; X1 = C[C@@H](CCCCN)C(=O)*

Legend:
HepG2 [1] = assay: Cytotoxicity against human HepG2 cells assessed as reduction in cell viability at 100 uM incubated for 24 hrs by MTT assay relative to control; type: toxicity, cell-based; settings: hepg2, 24 h
Summary of the method: (§1)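 HepG2, MDA-MB-231 and HT-29 cells grown in DMEM/10% FBS with penicillin/streptomycin at 37 °C, 5% CO2. Exponential-phase cells seeded at 5000/well, left overnight, then exposed 24 h to peptide at 0.1–100 μM (from 1.0 mM PBS pH 7.4 stocks). Viability by MTT, as % of untreated control ± SD.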

MDA-MB-231 [2] = assay: Cytotoxicity against human MDA-MB-231 cells assessed as reduction in cell viability at 100 uM incubated for 24 hrs by MTT assay relative to control; type: toxicity, cell-based; settings: mda-mb-231, 24 h; summary of the method: as §1
HT-29 [3] = assay: Cytotoxicity against human HT-29 cells assessed as reduction in cell viability at 100 uM incubated for 24 hrs by MTT assay relative to control; type: toxicity, cell-based; settings: ht-29, 24 h; summary of the method: as §1
HepG2 [4] = assay: Cytotoxicity against human HepG2 cells assessed as reduction in cell viability at 0.1 to 100 uM incubated for 24 hrs by MTT assay; type: toxicity, cell-based; settings: hepg2, 24 h, dose 0.1-100 µM; summary of the method: as §1
MDA-MB-231 [5] = assay: Cytotoxicity against human MDA-MB-231 cells assessed as reduction in cell viability at 0.1 to 100 uM incubated for 24 hrs by MTT assay; type: toxicity, cell-based; settings: mda-mb-231, 24 h, dose 0.1-100 µM; summary of the method: as §1
HT-29 [6] = assay: Cytotoxicity against human HT-29 cells assessed as reduction in cell viability at 0.1 to 100 uM incubated for 24 hrs by MTT assay; type: toxicity, cell-based; settings: ht-29, 24 h, dose 0.1-100 µM; summary of the method: as §1
[7] = Stability of compound in PBS buffer assessed as parent compound remaining at pH 2.0 incubated for 24 hrs by UV/Vis spectroscopic analysis; type: physicochemical; settings: read-out: Stability
Summary of the method: (§2)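 Peptide at 50 μM in PBS at pH 2.0 or 7.4, kept at 37 °C; short-term stability over 0–24 h followed by UV/Vis spectroscopy; % remaining reported.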

[8] = Stability of compound in PBS buffer assessed as parent compound remaining at pH 7.4 incubated for 24 hrs by UV/Vis spectroscopic analysis; type: physicochemical; settings: read-out: Stability; summary of the method: as §2
[9] = Stability of compound in PBS buffer assessed as parent compound remaining at pH 2.0 measured after 30 days by RP-HPLC/UV/Vis spectroscopic analysis; type: physicochemical; settings: time 30 day, read-out: Stability
Summary of the method: (§3)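 Peptide at 50 μM in PBS at pH 2.0 or 7.4, stored at room temperature and 37 °C for 30 days; % peptide remaining reported.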

[10] = Stability of compound in PBS buffer assessed as parent compound remaining at pH 7.4 measured after 30 days by RP-HPLC/UV/Vis spectroscopic analysis; type: physicochemical; settings: time 30 day, read-out: Stability; summary of the method: as §3
[11] = Permeability of compound in PBS buffer at pH 7.4 at 100 uM incubated for 4 hrs by PAMPA-BBB assay; type: ADME; settings: read-out: permeability
Summary of the method: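 PAMPA-BBB with peptide at 100 μM in PBS, donor and acceptor both pH 7.4, 4 h at room temperature. Effective permeability Pe (×10⁻⁶ cm/s) and −log Pe reported as mean ± SEM of three independent experiments.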

Mus musculus [12] = assay: (§4) Neuroprotective activity against MPTP-induced Parkinson's disease BALB/c albino mouse model assessed as restoration of step-through latency values at 10 mg/kg, ip preadministered with compound for 1 hrs followed by MPTP addition and measured 10 days after first MPTP addition by step-through passive avoidance test; type: functional, organism-based; settings: time 241.0 hrs
Summary of the method: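 Male BALB/c mice (8–10 weeks, 30–35 g), n = 5/group, were dosed i.p. once daily for 5 days with peptide (10 mg/kg), then MPTP (30 mg/kg) 60 min later; controls received saline or MPTP alone. On day 10, the latency to enter the dark compartment was recorded (cut-off 180 s). Data are mean ± SEM, analysed by one-way ANOVA/Dunnett versus saline and MPTP groups.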

[13] = Toxicity in MPTP-induced parkinsons's disease BALB/c albino mouse model assessed as body weight loss at 10 mg/kg, ip preadministered with compound for 1 hrs followed by MPTP-addition and measured 5 days after first MPTP addition; type: organism-based; settings: in vivo, 121 h
Summary of the method: (§5)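 Male BALB/c mice (n = 5/group) given peptide 10 mg/kg i.p. daily for 5 days, each dose followed 60 min later by MPTP 30 mg/kg i.p.; saline controls. Body weight recorded on days 1, 5 and 10.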

[14] = Toxicity in MPTP-induced parkinsons's disease BALB/c albino mouse model assessed as body weight loss at 10 mg/kg, ip preadministered with compound for 1 hrs followed by MPTP-addition and measured 10 days after first MPTP addition; type: organism-based; settings: in vivo, 241 h; summary of the method: as §5
Mus musculus [15] = assay: as §4, with “motor function by measuring increase in hanging time value” for “step-through latency values”, “hanging” for “step-through passive avoidance”, “test relative to control” for “test”; type: functional; settings: time 241 hrs
Summary of the method: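 Male BALB/c mice, 8–10 weeks old, 30–35 g, n = 5/group, trained 3 days on a horizontal wire (55 cm, 2.0 mm diameter, 37 cm high). Peptide 10 mg/kg i.p. daily for 5 days, with MPTP 30 mg/kg i.p. given 60 min later; saline controls. Hanging time tested on day 10; one-way ANOVA with Dunnett's test; mean ± SEM.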

Mus musculus [16] = assay: Neuroprotective activity against MPTP-induced neurotoxicity in BALB/c albino mouse model assessed as alleviation of MPTP-induced nigrostriatal dopaminergic neuronal damage by measuring increase in number of TH-postivie neurons in substantia nigra at 10 mg/kg, ip preadministered with compound for 1 hrs followed by MPTP addition and measured 11 days after first MPTP addition by immunohistological staining analysis (reference value: 66 +/- 1.41%); type: functional; settings: time 265 hrs
Summary of the method: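 Same dosing as the behavioural study (peptide 10 mg/kg i.p., then MPTP 30 mg/kg i.p. 60 min later, 5 days; n = 5). Brains taken on day 11, fixed in 10% paraformaldehyde (pH 7.4, 0.1 M phosphate) overnight at 4 °C and paraffin-embedded. Substantia nigra sections stained with rabbit anti-TH (1:500). TH-positive cells counted, as % of saline control; ANOVA/Dunnett.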

[17] = target: T1, Neurotensin receptor type 1 (Homo sapiens, UniProt P30989); assay: Binding affinity to human NTSR1 transfected in HEK293 cells assessed as inhibition constant incubated for 60 mins in the presence of [Leu3H]NT(8-13) by radioligand competition binding assay; type: cell-based
T1 sequence (P30989 whole entry): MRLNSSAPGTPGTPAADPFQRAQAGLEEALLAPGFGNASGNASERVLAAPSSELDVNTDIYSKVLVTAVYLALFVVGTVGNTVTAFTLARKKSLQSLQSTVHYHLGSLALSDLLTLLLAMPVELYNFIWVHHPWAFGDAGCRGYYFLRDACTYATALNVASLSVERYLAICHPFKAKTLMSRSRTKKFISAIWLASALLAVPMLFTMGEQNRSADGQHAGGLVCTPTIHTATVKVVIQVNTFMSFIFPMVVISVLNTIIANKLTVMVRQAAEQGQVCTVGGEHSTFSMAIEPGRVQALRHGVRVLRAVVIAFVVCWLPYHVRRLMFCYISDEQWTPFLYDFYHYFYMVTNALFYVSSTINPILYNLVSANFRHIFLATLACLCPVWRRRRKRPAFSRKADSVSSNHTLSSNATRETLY

[18] = target: Neurotensin receptor type 2 (Homo sapiens, UniProt O95665); assay: Binding affinity to human NTSR2 transfected in HEK293 cells assessed as inhibition constant incubated for 60 mins in the presence of [Leu3H]NT(8-13) by radioligand competition binding assay; type: cell-based
Neurotensin receptor type 2, sequence (O95665 whole entry): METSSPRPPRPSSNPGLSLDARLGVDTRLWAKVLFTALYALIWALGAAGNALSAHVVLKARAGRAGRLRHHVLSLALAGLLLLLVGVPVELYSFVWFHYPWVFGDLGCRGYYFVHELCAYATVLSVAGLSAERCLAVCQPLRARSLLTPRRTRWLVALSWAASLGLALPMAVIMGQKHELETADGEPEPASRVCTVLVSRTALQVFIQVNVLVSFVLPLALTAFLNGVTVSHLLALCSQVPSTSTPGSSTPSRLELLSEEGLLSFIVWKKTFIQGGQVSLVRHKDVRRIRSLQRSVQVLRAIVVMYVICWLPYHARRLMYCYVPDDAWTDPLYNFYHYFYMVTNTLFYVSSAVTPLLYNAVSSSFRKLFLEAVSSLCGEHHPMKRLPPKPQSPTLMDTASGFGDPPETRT
Summary of the method: (§6)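 IC50 from nonlinear regression, converted to Ki by Cheng–Prusoff; protein by Lowry. Means ± SEM of three (NTS1R) or four to five (NTS2R) experiments, each in triplicate. SI = Ki(NTS1R)/Ki(NTS2R).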

Homo sapiens = organism: Homo sapiens; assay: Selectivity index, ratio of Ki for human NTSR1 transfected in HEK293 cells in the presence of [Leu3H]NT(8-13) to Ki for human NTSR2 transfected in HEK293 cells in the presence of [Leu3H]NT(8-13); type: cell-based
Summary of the method: as §6, with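 “Membranes from HEK293(T) cells transiently transfected with hNTS1R or hNTS2R; competition binding against [³H]NT(8–13). IC50” for “IC50”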

[19] = target: T1, Neurotensin receptor type 1; assay: Agonist activity at human NTSR1 expressed in HEK293 cells assessed as Galphaq-mediated modulation of IP production incubated for 90 mins by IP-one HTRF assay; type: functional, cell-based
[20] = target: T1, Neurotensin receptor type 1; assay: Agonist activity at human NTSR1 expressed in HEK293 cells assessed as Galphaq-mediated modulation of IP production by measuring maximal efficacy incubated for 90 mins by IP-one HTRF assay relative to full effect of (2S)-2-[[(2S,3S)-2-[[(2S)-2-[[(2S)-1-[(2S)-2-[[(2S)-2-amino-5-guanidino-pentanoyl]amino]-5-guanidino-pentanoyl]pyrrolidine-2-carbonyl]amino]-3-(4-hydroxyphenyl)propanoyl]amino]-3-methyl-pentanoyl]amino]-4-methyl-pentanoic acid; type: functional, cell-based; settings: filed as agonist
[21] = target: T1, Neurotensin receptor type 1; assay: Binding affinity to human NTS1R assessed as dissociation constant

| SMILES | viability (HepG2 [1]) [%] | viability (MDA-MB-231 [2]) [%] | viability (HT-29 [3]) [%] | Activity (HepG2 [4]) | Activity (MDA-MB-231 [5]) | Activity (HT-29 [6]) | remaining at 24 h [7] [%] | remaining at 24 h [8] [%] | remaining at 720 h [9] [%] | remaining at 720 h [10] [%] | Papp at 4 h, 100 µM [11] [×10⁻⁶ cm/s] | Ki [17] [nM] | Ki [18] [nM] | EC50 [19] [nM] | Emax [20] [%] | also measured |
| --- | --- | --- | --- | --- | --- | --- | --- | --- | --- | --- | --- | --- | --- | --- | --- | --- |
| CC[C@H](C)[C@H](NC(=O)[C@H](Cc1ccc(O)cc1)NC(=O)[C@@H]1CCCN1C(=O)[C@H](CCCNC(=N)N)NC(=O)[C@@H](N)CCCNC(=N)N)C(=O)N[C@@H](CC(C)C)C(=O)O | 96 | 93.3 | 90.7 | Non-Toxic | Non-Toxic | Non-Toxic | 100 | 100 | > 97 | 100 | 0.64 | – | – | – | – | Activity (Mus musculus [12]): Active; Activity [13]: Toxic; Activity [14]: Non-Toxic; Activity (Mus musculus [15]): 31%; Activity (Mus musculus [16]): 77.5% |
| CC[C@H](C)[C@H](NC(=O)[C@H](Cc1ccc(O)cc1)NC(=O)[C@@H]1CCCN1C(=O)[C@H](CCON=C(N)N)NC(=O)[C@@H](N)CCON=C(N)N)C(=O)N[C@@H](CC(C)C)C(=O)O | – | – | – | Non-Toxic | Non-Toxic | Non-Toxic | – | – | – | – | – | – | – | – | – | – |
| CC[C@H](C)[C@H](NC(=O)[C@H](Cc1ccc(O)cc1)NC(=O)[C@@H]1CCCN1C(=O)[C@H](CCON=C(N)N)NC(=O)[C@@H](N)CCCN=C(N)N)C(=O)N[C@@H](CC(C)C)C(=O)O | 99.8 | 97.7 | 88.9 | – | – | – | 100 | 100 | > 94 | > 95 | 0.89 | – | – | – | – | – |
| CC[C@H](C)[C@H](NC(=O)[C@H](Cc1ccc(O)cc1)NC(=O)[C@@H]1CCCN1C(=O)[C@H](CCCN=C(N)N)NC(=O)[C@@H](N)CCON=C(N)N)C(=O)N[C@@H](CC(C)C)C(=O)O | – | – | – | Non-Toxic | Non-Toxic | Non-Toxic | – | – | – | – | – | – | – | – | – | – |
| CC[C@H](C)[C@H](NC(=O)[C@H](Cc1ccc(O)cc1)NC(=O)[C@@H]1CCCN1C(=O)[C@H](CCON=C(N)N)NC(=O)[C@@H](N)CCCCN)C(=O)N[C@@H](CC(C)C)C(=O)O (H-K[Cav]PYIL-OH) | 95.1 | 97.3 | 94.6 | – | – | – | 100 | 100 | > 97 | > 100 | 2.81 | 6.9 | 6.5 | 0.82 | 97 | Ratio Ki (Homo sapiens): 1.06; Activity (Mus musculus [12]): Active; Activity [13]: Toxic; Activity [14]: Non-Toxic; Activity (Mus musculus [15]): 87%; Activity (Mus musculus [16]): 90% |
| CC[C@H](C)[C@H](NC(=O)[C@H](Cc1ccc(O)cc1)NC(=O)[C@@H]1CCCN1)C(=O)N[C@@H](CC(C)C)C(=O)O (H-PYIL-OH) | – | – | – | Non-Toxic | Non-Toxic | Non-Toxic | – | – | – | – | – | > 50000 | > 50000 | 3200 | 100 | – |
| CC[C@H](C)[C@H](NC(=O)[C@H](Cc1ccc(O)cc1)NC(=O)[C@@H]1CCCN1C(=O)[C@H](CCCCN)NC(=O)[C@@H](N)CCON=C(N)N)C(=O)N[C@@H](CC(C)C)C(=O)O (H-[Cav]KPYIL-OH) | – | – | – | Non-Toxic | Non-Toxic | Non-Toxic | – | – | – | – | – | 15 | 14 | 0.85 | 99 | Ratio Ki (Homo sapiens): 1.07 |
| CC(C)C[C@H](NC(=O)[C@@H](NC(=O)[C@H](Cc1ccc(O)cc1)NC(=O)[C@@H]1CCCN1C(=O)[C@H](CCCNC(=N)N)NC(=O)[C@@H](C)CCCCN)C(C)(C)C)C(=O)O (X1-RPY[Tle]L-OH) | – | – | – | – | – | – | – | – | – | – | – | – | – | – | – | Kd [21]: 5.71 nM |
